According to ChEMBL document CHEMBL1275434, “In vitro evaluation of CBR-2092, a novel rifamycin-quinolone hybrid antibiotic: studies of the mode of action in Staphylococcus aureus” (Antimicrob Agents Chemother, 2008):
Converted amounts (≈) assume the structure as drawn. The source made the active and inactive calls. The calls are words filed in the database; no cut-off is given here.

Key:
Staphylococcus aureus [1] = assay: Antimicrobial activity against Staphylococcus aureus CB814 harboring gyrA […] and parc S80F mutant genes by broth microdilution method; assay type: functional
Summary of the method: (§1)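 CLSI broth microdilution MIC in cation-adjusted Mueller-Hinton (MHII) broth supplemented with 0.002% (vol/vol) polysorbate 80, included to limit compound loss to plastic surfaces.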

Staphylococcus aureus [2] = assay: Inhibition of cell wall synthesis in quinolone-resistant Staphylococcus aureus CB814 harboring gyrA S84L and parC S80F mutant genes assessed as decrease in [2,3-3H]D-alanine incorporation at 0.5 ug/ml; assay type: functional, organism-based
Summary of the method: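 Macromolecular synthesis time course in S. aureus, measuring incorporation of [methyl-3H]thymidine (DNA), [5,6-3H]uridine (RNA) or [2,3-3H]D-alanine (cell wall). At each time point, incorporation is expressed as percent of the DMSO-treated control culture. Incorporation at time zero is set to 100%.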

Staphylococcus aureus [3] = assay: Antimicrobial activity against Staphylococcus aureus CB1884 harboring rpoB R484H mutant gene, L520 deficient gyrA gene, gyrA S84L mutant gene, R236 duplicated par C gene and parC H103Y mutant gene; assay type: functional
Staphylococcus aureus [4] = assay: Antimicrobial activity against Staphylococcus aureus CB1420 harboring rpoB H481Y and gyrA G584V mutant genes selected after 0.1 ug/ml drug exposure by broth microdilution method
Staphylococcus aureus [5] = assay: Inhibition of DNA synthesis in Staphylococcus aureus CB190 assessed as decrease in [methyl-3H]thymidine incorporation at 0.5 ug/ml; assay type: functional, organism-based
Staphylococcus aureus [6] = assay: Antimicrobial activity against rifampin-sensitive Staphylococcus aureus CB190 harboring rpoB Q468K mutant gene by broth microdilution method; assay type: functional; summary of the method: as §1
Staphylococcus aureus [7] = assay: Antimicrobial activity against Staphylococcus aureus CB808 harboring quinolone-resistant parC S80F mutant gene by broth microdilution method; assay type: functional; summary of the method: as §1
Staphylococcus aureus [8] = assay: Antimicrobial activity against Staphylococcus aureus CB1418 harboring rpoB H481Y and gyrA D705N mutant genes selected after 0.1 ug/ml drug exposure by broth microdilution method
Staphylococcus aureus [9] = assay: Activity at Staphylococcus aureus DNA topoisomerase 4 subunit ParC S80F mutant
[10] = Inhibition of Staphylococcus aureus RpoB H481Y mutant
Summary of the method: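 Recombinant S. aureus σA RNA polymerase holoenzyme carrying RpoB H481Y. Single-round transcription of the pGL2B-T7A1-G-less template. The 272-nt G-less RNA product is quantified by gel electrophoresis. IC50 is the concentration that inhibits 50% of product formed without inhibitor.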

Staphylococcus aureus [11] = assay: Antimicrobial activity against Staphylococcus aureus CB1882 harboring rpoB R484H mutant gene, L520 deficient gyrA gene and R236 duplicated parC gene by broth microdilution method; assay type: functional
Summary of the method: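 CLSI broth microdilution MIC in MHII broth with 0.002% (vol/vol) polysorbate 80. Isolates came from daily stepwise broth passage at sub-MIC drug (MHII without polysorbate 80, 10^6 CFU/ml inoculum, 20–24 h shaking at 37°C), were purified drug-free, and were sequenced at target loci.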

Staphylococcus aureus [12] = assay: Antimicrobial activity against Staphylococcus aureus CB1523 harboring rpoB H481Y and gyrA A26V mutant genes selected after 0.25 ug/ml drug exposure by broth microdilution method; assay type: functional
Summary of the method: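 CLSI broth microdilution in cation-adjusted Mueller-Hinton (MHII) broth supplemented with 0.002% (vol/vol) polysorbate 80 to limit compound loss to plastic. Strains are spontaneous single-step mutants isolated on agar from an rpoB H481Y parent (RN4220 background), purified through drug-free passage with the resistance phenotype re-verified as stable before testing; target loci genotyped by PCR amplification and sequencing.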

Staphylococcus aureus [13] = assay: Antimicrobial activity against Staphylococcus aureus CB1421 harboring rpoB H481Y, parC S80F and gyrA S84L mutant genes selected after 0.18 ug/ml drug exposure by broth microdilution method; assay type: functional
Summary of the method: (§2)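 CLSI broth microdilution MIC in cation-adjusted Mueller-Hinton (MHII) broth with 0.002% (vol/vol) polysorbate 80. Single-step mutants were selected on agar […], purified by drug-free passage, their phenotype re-verified, and resistance loci sequenced.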

Staphylococcus aureus [14] = assay: Antimicrobial activity against Staphylococcus aureus CB1326 harboring rpoB H481Y and gyrA S784F mutant genes selected after 0.2 ug/ml drug exposure by broth microdilution method; assay type: functional; summary of the method: as §2
Staphylococcus aureus [15] = assay: Antimicrobial activity against Staphylococcus aureus CB1417 harboring rpoB H481Y and gyrA G532V mutant genes selected after 0.1 ug/ml drug exposure by broth microdilution method
Staphylococcus aureus [16] = assay: Inhibition of cell wall synthesis in Staphylococcus aureus CB190 assessed as decrease in [2,3-3H]D-alanine incorporation at 0.5 ug/ml; assay type: functional, organism-based
Staphylococcus aureus [17] = assay: Inhibition of protein synthesis in rifamycin-resistant Staphylococcus aureus CB370 harboring rpoB H481Y mutant gene assessed as decrease in L-[3,4,5-3H]leucine incorporation at 0.5 ug/ml; assay type: functional, organism-based
Summary of the method: (§3)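 Time-course radiolabel incorporation in S. aureus cultures with test agent. Precursors: [methyl-3H]thymidine (DNA), [5,6-3H]uridine (RNA), L-[3,4,5-3H]leucine (protein), [2,3-3H]D-alanine (cell wall). At each time point, incorporation with agent is expressed relative to the DMSO-treated control culture as percent incorporation. Time-zero incorporation is set to 100%.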

Staphylococcus aureus [18] = assay: Antimicrobial activity against Staphylococcus aureus CB1880 harboring rpoB R484H mutant gene; assay type: functional
Staphylococcus aureus [19] = assay: Antimicrobial activity against Staphylococcus aureus CB1954 harboring rpoB H481Y, gyrA S84L, K809 deficient gyrA, parC S80F, parC A523D mutant genes selected after CBR-2092 exposure for 7 days by agar dilution method; assay type: functional; conditions: CB1954, 168 h
Summary of the method: (§4)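 CLSI agar dilution MIC with cation-adjusted Mueller-Hinton (MHII) agar as the base medium.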

Staphylococcus aureus [20] = assay: Antimicrobial activity against Staphylococcus aureus CB1947 harboring rpoB H481Y, gyrA S84L, E697 deficient gyrA, parC G167V mutant genes selected after CBR-2092 exposure for 20 days by agar dilution method; conditions: CB1947, 480 h
Staphylococcus aureus [21] = assay: Antimicrobial activity against Staphylococcus aureus CB1334 harboring rpoB H481Y, parC S80F,Q27H and gyrA S84L mutant genes selected after 0.8 ug/ml drug exposure by broth microdilution method; assay type: functional
Staphylococcus aureus [22] = assay: Antimicrobial activity against Staphylococcus aureus CB1891 harboring […], parE P587S and parE F638V mutant genes by broth microdilution method
Staphylococcus aureus [23] = assay: Antimicrobial activity against Staphylococcus aureus CB370 harboring rpoB H481Y mutant gene by agar dilution method; assay type: functional; summary of the method: as §4
Staphylococcus aureus [24] = assay: Antimicrobial activity against Staphylococcus aureus CB1353 harboring rpoB H481Y, parC S80F, parE V458G and gyrA S84L mutant genes selected after 0.53 ug/ml drug exposure by broth microdilution method; assay type: functional
Staphylococcus aureus [25] = assay: Inhibition of protein synthesis in quinolone-resistant Staphylococcus aureus CB814 harboring gyrA S84L and parC S80F mutant genes assessed as decrease in L-[3,4,5-3H]leucine incorporation at 0.5 ug/ml; assay type: functional, organism-based; summary of the method: as §3
Staphylococcus aureus [26] = assay: Antimicrobial activity against Staphylococcus aureus CB1883 harboring rpoB R484H mutant gene, L520 deficient gyrA gene, gyrA S84L mutant gene and R236 duplicated par C gene; assay type: functional

For `CO[C@H]1/C=C/O[C@@]2(C)Oc3c(C)c(O)c4c(O)c(c(/C=N/N5CCC(N(C)C6([C@@H]7CCN(c8c(F)cn9c(=O)c(C(=O)O)cc(C%10CC%10)c9c8C)C7)CC6)CC5)c(O)c4c3C2=O)NC(=O)/C(C)=C\C=C\[C@H](C)[C@H](O)[C@@H](C)[C@@H](O)[C@@H](C)[C@H](OC(C)=O)[C@@H]1C`, the MIC (Staphylococcus aureus [1]) was 0.015 µg/mL (≈ 0.0124 µM), the Activity (Staphylococcus aureus [2]) was “Active” and the Time (Staphylococcus aureus [3]) was 65 min. The MIC (Staphylococcus aureus [4]) was 0.5 µg/mL (≈ 0.415 µM), the Activity (Staphylococcus aureus [5]) was “Active” and the MIC (Staphylococcus aureus [6]) was 0.5 µg/mL (≈ 0.415 µM). The MIC (Staphylococcus aureus [7]) was 0.015 µg/mL (≈ 0.0124 µM), the MIC (Staphylococcus aureus [8]) was 0.5 µg/mL (≈ 0.415 µM) and the CC50 (Staphylococcus aureus [9]) was 2700 nM. The IC50 [10] was over 25000 nM, the MIC (Staphylococcus aureus [11]) was 1 µg/mL (≈ 0.83 µM) and the MIC (Staphylococcus aureus [12]) was 1 µg/mL (≈ 0.83 µM). For the same molecule, the MIC (Staphylococcus aureus [13]) was 1 µg/mL (≈ 0.83 µM), the MIC (Staphylococcus aureus [14]) was 0.5 µg/mL (≈ 0.415 µM) and the MIC (Staphylococcus aureus [15]) was 0.5 µg/mL (≈ 0.415 µM). For the same molecule, the Activity (Staphylococcus aureus [16]) was “Active”, the Activity (Staphylococcus aureus [17]) was “Active” and the Time (Staphylococcus aureus [18]) was 43 min. For the same molecule, the MIC (Staphylococcus aureus [19]) was 2 µg/mL (≈ 1.66 µM), the MIC (Staphylococcus aureus [20]) was 1 µg/mL (≈ 0.83 µM) and the MIC (Staphylococcus aureus [21]) was 8 µg/mL (≈ 6.64 µM). It also gave an MIC (Staphylococcus aureus [22]) of 0.03 µg/mL (≈ 0.0249 µM), an MIC (Staphylococcus aureus [23]) of 0.03 µg/mL (≈ 0.0249 µM) and an MIC (Staphylococcus aureus [24]) of 16 µg/mL (≈ 13.3 µM). The Activity (Staphylococcus aureus [25]) was “Active” and the Time (Staphylococcus aureus [26]) was 47 min.
